Consider 28 compounds from ChEMBL document CHEMBL4184290, “Design, synthesis, and discovery of 5-((1,3-diphenyl-1H-pyrazol-4-yl)methylene)pyrimidine-2,4,6(1H,3H,5H)-triones and related derivatives as novel inhibitors of mPGES-1” (Bioorg Med Chem Lett, 2018).

For orientation: inhibition means the relative decrease from the control value, in per cent. The term IC50 denotes the point on the concentration scale where inhibition reaches its midpoint. Read a low IC50 as inhibition by little substance.

Data set [1] deals with T1, Prostaglandin E synthase (Homo sapiens) (UniProt O14684).
T1 sequence (whole entry): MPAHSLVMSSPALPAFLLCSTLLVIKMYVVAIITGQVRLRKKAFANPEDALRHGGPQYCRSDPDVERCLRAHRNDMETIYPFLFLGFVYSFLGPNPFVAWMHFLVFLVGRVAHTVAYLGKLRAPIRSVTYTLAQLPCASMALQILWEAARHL
Description: Inhibition of human mPGES1 expressed in 293 cell microsomes at 10 uM preincubated for 15 mins followed by PGH2 substrate addition measured after 3 secs by enzyme immunoassay relative to control. The procedure, abridged:
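Single-point screen at 10 μM against human mPGES-1, reported as % inhibition. Only compounds reaching the ≥70% cutoff went on to IC50 determination. Data are means ± SD from triplicate determinations.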

For the next data set, the target named is T2, Prostaglandin E synthase (Homo sapiens, UniProt O14684).
T2 sequence (O14684 whole entry): T1 sequence (whole entry)
Description: Inhibition of human mPGES1 expressed in 293 cell microsomes preincubated for 15 mins followed by PGH2 substrate addition measured after 3 secs by enzyme immunoassay. In a few lines: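 Compounds were first screened against human mPGES-1 at 10 μM, and IC50 values were determined only for those giving ≥70% inhibition. Protein preparation and assay followed earlier reports. Values are means ± SD of single determinations run in triplicate.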

A further data set deals with COX1/COX2. The experiment in a line: Inhibition of ovine COX1/human COX2 assessed as reduction in PGF2alpha production at 100 uM preincubated for 10 mins followed by arachidonic acid substrate addition measured after 2 mins by colorimetric assay relative to control. The note with it: sheep (COX1) / human (COX2), ovine COX1/human COX2 enzyme, probe arachidonic acid.

Compound `CCOc1ccc(-c2nn(-c3ccc(Cl)cc3)cc2C=C(C#N)C#N)cc1` gave an inhibition in data set [1] of 51%.

In data set [1], `CCCCCCCCCCOc1ccc(-c2nn(-c3ccc(Cl)cc3)cc2C=C2C(=O)NC(=O)NC2=O)cc1` yielded an inhibition of more than 70%.

In turn, `O=C1NC(=S)NC(=O)C1=Cc1cn(-c2ccc(Cl)cc2)nc1-c1ccccc1` showed an IC50 at Prostaglandin E synthase of 561 nM. The compound further gave an inhibition in data set [1] of more than 70%.

At Prostaglandin E synthase, `CCCCCCOc1ccc(-c2nn(-c3ccc(Cl)cc3)cc2/C=C2/SC(=S)NC2=O)cc1` gave a concentration for half-maximal inhibition (IC50) of 1730 nM. This compound had an inhibition in data set [1] of more than 70%.

`CCCCOc1ccc(-c2nn(-c3ccc(Cl)cc3)cc2C=C2C(=O)NC(=S)NC2=O)cc1`: the inhibition in data set [1] was more than 70%. Further, the inhibition at 2 min, 100 µM in the data set with COX1/COX2 was found to be 4.4%.

On to `CCOc1ccc(-c2nn(-c3ccc(Cl)cc3)cc2/C=C(\C#N)C(N)=O)cc1`, for which the inhibition in data set [1] came to 32%.

In data set [1], `CCOc1ccc(-c2nn(-c3ccc(Cl)cc3)cc2C=C2C(=O)NC(=S)NC2=O)cc1` registered an inhibition of more than 70%. In addition, the inhibition at 2 min, 100 µM in the data set on COX1/COX2 is 1%.

`CCCCCCOc1ccc(-c2nn(-c3ccc(Cl)cc3)cc2/C=C(\C#N)C(N)=O)cc1`: in data set [1], the inhibition was 14%.

In turn, `O=C1NC(=O)C(=Cc2cn(-c3ccc(Cl)cc3)nc2-c2ccccc2)C(=O)N1` displayed an IC50 at Prostaglandin E synthase of 337 nM. Besides, in data set [1], the inhibition was more than 70%.

As to `CCCCCCOc1ccc(-c2nn(-c3ccc(Cl)cc3)cc2/C=C2/SC(=O)N(CC(=O)O)C2=O)cc1`, the 50% inhibitory concentration (IC50) against Prostaglandin E synthase was found to be 36 nM. Besides, the inhibition in data set [1] is more than 70%. Also, in the data set on COX1/COX2, the inhibition at 2 min, 100 µM worked out at 1.2%.

`O=C1NC(=O)C(=Cc2cn(-c3ccc(Cl)cc3)nc2-c2ccc(OCc3ccccc3)cc2)C(=O)N1`: the IC50 against Prostaglandin E synthase was 598 nM. In data set [1], this compound displayed an inhibition of more than 70%.

As to `CCOc1ccc(-c2nn(-c3ccc(Cl)cc3)cc2/C=C2/SC(=S)NC2=O)cc1`, the concentration for half-maximal inhibition (IC50) at Prostaglandin E synthase is 1040 nM. In data set [1], the inhibition is more than 70%.

In turn, `CCCCCCOc1ccc(-c2nn(-c3ccc(Cl)cc3)cc2C=C2C(=O)NC(=O)NC2=O)cc1` registered an inhibition in data set [1] of more than 70%.

As to `CCCCCCOc1ccc(-c2nn(-c3ccc(Cl)cc3)cc2/C=C2/SC(=O)NC2=O)cc1`, at Prostaglandin E synthase, the half-maximal inhibitory concentration (IC50) came to 1390 nM. In data set [1], this compound showed an inhibition of more than 70%.

With `CCCCOc1ccc(-c2nn(-c3ccccc3)cc2C=C2C(=O)NC(=S)NC2=O)cc1`, in data set [1], the inhibition is more than 70%. In addition, in the data set on COX1/COX2, the inhibition at 2 min, 100 µM amounted to 16%.

The compound `CCCCCCCCOc1ccc(-c2nn(-c3ccc(Cl)cc3)cc2C=C2C(=O)NC(=O)NC2=O)cc1` registered an inhibition in data set [1] of more than 70%.

In turn, `CCCCCCOc1ccc(-c2nn(-c3ccc(Cl)cc3)cc2C=C2C(=O)NC(=S)NC2=O)cc1` returned an inhibition in data set [1] of more than 70%. For the same compound, in the data set with COX1/COX2, the inhibition at 2 min, 100 µM was determined as 0.7%.

In data set [1], `CCCCCCOc1ccc(-c2nn(-c3ccc(Cl)cc3)cc2C=C(C#N)C#N)cc1` came in with an inhibition of 64%.

As to `CCOc1ccc(-c2nn(-c3ccc(Cl)cc3)cc2C=C2C(=O)NC(=O)NC2=O)cc1`, the inhibition in data set [1] is more than 70%.

In turn, `CCCCOc1ccc(-c2nn(-c3ccccc3)cc2C=C2C(=O)NC(=O)NC2=O)cc1` gave an inhibition in data set [1] of more than 70%.

Compound `CCCCCCCCOc1ccc(-c2nn(-c3ccc(Cl)cc3)cc2C=C2C(=O)NC(=S)NC2=O)cc1` gave an inhibition in data set [1] of more than 70%. Also, the inhibition at 2 min, 100 µM in the data set on COX1/COX2 is 0%.

`CCCCCCOc1ccc(-c2nn(-c3ccc(Cl)cc3)cc2/C=C(\C#N)C(=O)O)cc1` yielded an IC50 against Prostaglandin E synthase of 83 nM. Moreover, the inhibition in data set [1] is more than 70%. In addition, in the data set on COX1/COX2, the inhibition at 2 min, 100 µM is 19%.

At Prostaglandin E synthase, `CCOc1ccc(-c2nn(-c3ccc(Cl)cc3)cc2/C=C2/SC(=O)NC2=O)cc1` returned a 50% inhibitory concentration (IC50) of 1590 nM. Besides, the inhibition in data set [1] was more than 70%.

`CCCCOc1ccc(-c2nn(-c3ccc(Cl)cc3)cc2C=C2C(=O)NC(=O)NC2=O)cc1` returned an inhibition in data set [1] of more than 70%.

On to `O=C1NC(=S)NC(=O)C1=Cc1cn(-c2ccc(Cl)cc2)nc1-c1ccc(OCc2ccccc2)cc1`, for which it took 797 nM to reach half-maximal inhibition against Prostaglandin E synthase (IC50). For the same compound, the inhibition in data set [1] was more than 70%.

In turn, `CCOc1ccc(-c2nn(-c3ccc(Cl)cc3)cc2/C=C(\C#N)C(=O)O)cc1` gave a half-inhibitory concentration (IC50) at Prostaglandin E synthase of 283 nM. Also, in data set [1], the inhibition was more than 70%.

`CCCCCCCCCCOc1ccc(-c2nn(-c3ccc(Cl)cc3)cc2C=C2C(=O)NC(=S)NC2=O)cc1`: in data set [1], the inhibition was more than 70%. Further, the inhibition at 2 min, 100 µM with COX1/COX2 stood at 11%.

In turn, `CCOc1ccc(-c2nn(-c3ccc(Cl)cc3)cc2/C=C2/SC(=O)N(CC(=O)O)C2=O)cc1` displayed a half-inhibitory concentration (IC50) against Prostaglandin E synthase of 41 nM. For the same compound, the inhibition in data set [1] was more than 70%. Moreover, in the data set with COX1/COX2, the inhibition at 2 min, 100 µM came to 6.8%.
